Only some compounds are listed: those with a hit (about 1.8% of all), similar ones and a draw of the others.
H9c2 TAG inh: inhibitors of triacylglycerol accumulation; inhibition, % at 12.5 µM; H9c2 cells, Nile Red lipid (TAG) fluorescence; cells loaded with 200 µM oleic acid; AID 651582; 230,000 compounds, 0.66% hits;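 active = pattern-corrected inhibition of lipid staining of at least 50% with the nuclear-stain viability signal not falling by more than 50%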;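 also: 0% = DMSO wells and 100% = triacsin C control wells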
Gli-Sufu antag: antagonists of Gli-Sufu signaling; Sufu-KO-LIGHT fibroblasts, Gli luciferase reporter luminescence; inhibition, % at 5 µM; 340,000 compounds, 0.74% hits; AID 588413;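 active = inhibition above about 55%, limit read from the data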;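 also: 0% = DMSO-treated cells and 100% = wells with medium but no cells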
Jurkat NFkB inh: inhibitors of the PMA/ionomycin-induced NF-kB reporter in Jurkat cells; PMA/ionomycin-induced NF-kB luciferase reporter, luminescence; inhibition, % at 4 µM; 330,000 compounds, 0.53% hits; AID 435003; in the data active = inhibition above about 50%
697 NFkB inh: inhibitors of the PMA/ionomycin-induced NF-kB reporter in 697 B cells | 330,000 compounds, 0.33% hits | 697 B-cell NF-kB luciferase reporter, 16 h | AID 435022 | inhibition, % at 4 µM; in the data active = inhibition above about 35%
Lipid droplet: hepatic lipid droplet formation modulation; AML12 mouse hepatocytes, oleate lipid droplets, BODIPY imaging; inhibition, % at 6.5 µM; 240,000 compounds, 0.4% hits;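 active = lipid droplet intensity inhibited by at least 50%, with more than 500 cells counted; inconclusive = wells with under 300 cells, treated as cytotoxic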
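Test system: AML12 hepatocytes (mouse); reagent: oleate loading, 100 µM; dosing: one dose, 6.5 µM compound; incubation: overnight exposure; signal: fluorescence imaging, 20x objective, two fields per well; read-out basis: % inhibition of corrected integrated BODIPY droplet signal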
hiPSC survival: hiPSC single-cell survival enhancement. survival enhancement, % at 20 µM. ATPlite luminescence; 100% = ROCK inhibitor wells, 0% = DMSO. 360,000 compounds, 0.044% hits; in the data active = survival enhancement above about 18%;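 also: cells exposed to compounds for 16 hours before the ATP read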
Jurkat NFkB conf: inhibitors of the PMA/ionomycin-induced NF-kB reporter in Jurkat cells, retest | inhibition, % at 4 µM | Jurkat NF-kB luciferase, 16 h | shares compounds with Jurkat NFkB inh | 2,700 compounds, 27% hits;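 active = inhibition reaching about 45% at 4 µM in either replicate, limit read from the data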;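 also: plate controls were PMA/ionomycin stimulated DMSO wells for no effect and unstimulated DMSO wells for full effect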
* = called active by the depositor.

Results for CCOc1ccc(N=Nc2ccc(O)c3ncccc23)cc1 ?
Gli-Sufu antag: -13.6; Jurkat NFkB inh: 89.3*; 697 NFkB inh: -117.3; Lipid droplet: 0.1; hiPSC survival: -0.8; Jurkat NFkB conf: 2.6

How did C/C(=N\NC(=O)c1c([N+](=O)[O-])c(C)nn1C)c1ccc(NC(=O)C2CCCC2)cc1 do in these assays?
H9c2 TAG inh: 27.5; Gli-Sufu antag: 39.9; Jurkat NFkB inh: 53.2*; 697 NFkB inh: 8.5; Lipid droplet: -179.0; hiPSC survival: -0.6; Jurkat NFkB conf: 50.3*

How did Cc1ccsc1C(=O)Nc1ccc(C(=O)O)cc1 do in these assays?
Gli-Sufu antag: 1.8; Jurkat NFkB inh: -18.0; 697 NFkB inh: -6.8; Lipid droplet: 4.2; hiPSC survival: 2.1

How did O=C(Nc1ccc(S(=O)(=O)Nc2ccccc2)cc1)c1ccc(CN2CCOCC2)cc1 do in these assays?
H9c2 TAG inh: -5.7; Gli-Sufu antag: 25.0; Jurkat NFkB inh: 64.4*; 697 NFkB inh: 13.5; Lipid droplet: -14.3; hiPSC survival: 0.5; Jurkat NFkB conf: 64.7*

What do the screens show for `Cc1cccc(C(=O)Nc2nnc(S(=O)(=O)N(C)Cc3ccco3)s2)c1`?
Gli-Sufu antag: -12.5; Jurkat NFkB inh: -24.3; 697 NFkB inh: -60.1; Lipid droplet: 9.9; hiPSC survival: -0.2

How did COc1ccc(NC(=O)/C=C/c2ccc(Br)o2)cn1 do in these assays?
H9c2 TAG inh: -9.0; Gli-Sufu antag: -23.2; Jurkat NFkB inh: -3.6; 697 NFkB inh: -1.4; Lipid droplet: -0.8; hiPSC survival: -0.1

How did CCOc1ccc2c(c1)OC(c1ccc(C)cc1)(C(F)(F)F)NC2=O (stereo unspecified) do in these assays?
Gli-Sufu antag: 27.8; Jurkat NFkB inh: 60.2*; 697 NFkB inh: 10.4; Lipid droplet: 22.8; hiPSC survival: -1.1; Jurkat NFkB conf: 41.2

Results for CCSc1nccc(-c2nn(-c3ccc(C)cc3)ccc2=O)n1 ?
H9c2 TAG inh: 21.6; Gli-Sufu antag: -2.9; Jurkat NFkB inh: 50.8*; 697 NFkB inh: -48.2; Lipid droplet: 11.9; hiPSC survival: -2.1; Jurkat NFkB conf: 27.4

What do the screens show for `Cc1ccc(NC(=O)c2ccccc2N2C(=O)C3C4C=CC(C5CC45)C3C2=O)cc1C` (stereo unspecified)?
H9c2 TAG inh: 3.4; Gli-Sufu antag: 10.6; Jurkat NFkB inh: 10.8; 697 NFkB inh: 7.9; Lipid droplet: 11.1; hiPSC survival: -0.3

What do the screens show for `COc1ccc2[nH]c3c(N4CCC(O)(c5cccc(C(F)(F)F)c5)CC4)ncnc3c2c1`?
H9c2 TAG inh: 13.4; Gli-Sufu antag: 25.0; Jurkat NFkB inh: 50.8*; 697 NFkB inh: 0.4; hiPSC survival: -2.0; Jurkat NFkB conf: 23.1

What do the screens show for `COc1ccc(N2CC(C(=O)NCCc3ccc(Cl)cc3)CC2=O)cc1` (stereo unspecified)?
Gli-Sufu antag: 3.1; Jurkat NFkB inh: 12.2; 697 NFkB inh: 9.0; Lipid droplet: -2.1; hiPSC survival: 0.3

How did COc1cc(-c2noc(C)c2-c2ccc(N(C)C)nc2)cc(OC)c1OC do in these assays?
H9c2 TAG inh: 38.0; Gli-Sufu antag: 53.0; Jurkat NFkB inh: 70.9*; 697 NFkB inh: -96.8; hiPSC survival: 1.7; Jurkat NFkB conf: 57.8*

How did O=C(CNC(=O)c1nn(Cc2ccccc2)c(=O)c2ccccc12)Nc1ccc(F)c(F)c1F do in these assays?
H9c2 TAG inh: 4.4; Gli-Sufu antag: 3.7; Jurkat NFkB inh: -4.3; 697 NFkB inh: 7.6; hiPSC survival: 3.9

How did CC(=O)c1cccc(Nc2nc(-c3ccccc3)cs2)c1 do in these assays?
H9c2 TAG inh: 5.6; Gli-Sufu antag: -138.8; Jurkat NFkB inh: -265.2; 697 NFkB inh: -221.5; Lipid droplet: 3.1; hiPSC survival: -0.3; Jurkat NFkB conf: -103.0

How did C(=C\c1nc(-c2ccccc2)no1)/c1ccccc1 do in these assays?
Jurkat NFkB inh: -152.2; 697 NFkB inh: -201.9; Lipid droplet: 22.7; hiPSC survival: -1.9; Jurkat NFkB conf: -82.3

What do the screens show for `COc1ccccc1C(=O)NCC(c1cccs1)N1CCc2ccccc21` (stereo unspecified)?
H9c2 TAG inh: -23.7; Gli-Sufu antag: 4.0; Jurkat NFkB inh: -1.3; 697 NFkB inh: -1.9; hiPSC survival: -0.4

What do the screens show for `COCCn1c(SCC(=O)Nc2nnc(C)s2)nnc1-c1ccoc1C`?
H9c2 TAG inh: -0.6; Gli-Sufu antag: -3.4; Jurkat NFkB inh: 2.6; 697 NFkB inh: 9.7; Lipid droplet: -0.1; hiPSC survival: -0.5

Results for CN1CCCC1CCNc1ccc2c(=O)c3ccccc3oc2c1 (stereo unspecified) ?
H9c2 TAG inh: 6.6; Gli-Sufu antag: -15.6; Jurkat NFkB inh: -217.6; 697 NFkB inh: -160.7; Lipid droplet: 0.2; hiPSC survival: -2.1; Jurkat NFkB conf: -37.6

How did COc1ccc(-c2ccc3oc(-c4ccc(OC)cc4)c(C#CCO)c3c2)cc1 do in these assays?
H9c2 TAG inh: -35.8; Gli-Sufu antag: 5.5; Jurkat NFkB inh: 73.2*; 697 NFkB inh: -38.8; hiPSC survival: -3.2; Jurkat NFkB conf: 56.9*

What do the screens show for `O=C(CSCc1ccccc1Cl)Nc1ccc2c(c1)OCCO2`?
Gli-Sufu antag: 4.7; Jurkat NFkB inh: -161.7; 697 NFkB inh: -31.9; hiPSC survival: -1.0; Jurkat NFkB conf: -89.4

How did COc1ccc2nc(C)cc(N/N=C/c3ccc(F)cc3)c2c1 do in these assays?
H9c2 TAG inh: 136.3; Gli-Sufu antag: 23.1; Jurkat NFkB inh: 97.9*; 697 NFkB inh: 31.8; hiPSC survival: -1.0; Jurkat NFkB conf: 89.4*

What do the screens show for `Cc1ccnc(NC(=O)c2cc3cc(F)ccc3s2)c1`?
Gli-Sufu antag: -134.5; Jurkat NFkB inh: -168.6; 697 NFkB inh: -171.7; Lipid droplet: -2.2; hiPSC survival: -0.4; Jurkat NFkB conf: -119.1

What do the screens show for `COc1cc(OC)cc(-c2cc3nc(C)c(CCC(=O)NC(C)CCc4ccco4)c(C)n3n2)c1` (stereo unspecified)?
H9c2 TAG inh: 17.1; Gli-Sufu antag: 20.9; Jurkat NFkB inh: 6.8; 697 NFkB inh: 21.7; Lipid droplet: 13.3; hiPSC survival: -0.6

Results for CC(c1ccccc1)n1c(-c2cccs2)nc2c(c(=O)c3ccccc3n2C)c1=O (stereo unspecified) ?
H9c2 TAG inh: 7.5; Gli-Sufu antag: 4.7; Jurkat NFkB inh: 8.0; 697 NFkB inh: 14.6; Lipid droplet: 17.7; hiPSC survival: -0.6

What do the screens show for `COc1ccc(S(=O)(=O)Nc2cccc(-c3ccc4nncn4n3)c2)cc1F`?
H9c2 TAG inh: 28.8; Gli-Sufu antag: 18.0; Jurkat NFkB inh: 57.7*; 697 NFkB inh: -6.7; Lipid droplet: -3.2; hiPSC survival: -0.6; Jurkat NFkB conf: 50.2*

What do the screens show for `Cc1cccc(NC(=O)/C=C/c2cccs2)n1`?
Gli-Sufu antag: -103.5; Jurkat NFkB inh: -167.0; 697 NFkB inh: -159.1; hiPSC survival: -2.6; Jurkat NFkB conf: -66.6

What do the screens show for `CCOc1ccc2[nH]c3c(N4CCc5ccccc5C4)ncnc3c2c1`?
H9c2 TAG inh: 4.8; Gli-Sufu antag: 22.9; Jurkat NFkB inh: 51.6*; 697 NFkB inh: -24.2; Lipid droplet: -29.2; hiPSC survival: -0.1; Jurkat NFkB conf: 21.4

What do the screens show for `COc1ccc(S(=O)(=O)c2ccc(OC)cc2)cc1`?
H9c2 TAG inh: -16.1; Gli-Sufu antag: -3.5; Jurkat NFkB inh: 17.1; 697 NFkB inh: -11.5; Lipid droplet: 16.9; hiPSC survival: 0.5

Compound activity as filed in PubChem.
